Experiment [1] has as its target T1, Camphor 5-monooxygenase (Pseudomonas putida, UniProt P00183).
T1 sequence (P00183 whole entry): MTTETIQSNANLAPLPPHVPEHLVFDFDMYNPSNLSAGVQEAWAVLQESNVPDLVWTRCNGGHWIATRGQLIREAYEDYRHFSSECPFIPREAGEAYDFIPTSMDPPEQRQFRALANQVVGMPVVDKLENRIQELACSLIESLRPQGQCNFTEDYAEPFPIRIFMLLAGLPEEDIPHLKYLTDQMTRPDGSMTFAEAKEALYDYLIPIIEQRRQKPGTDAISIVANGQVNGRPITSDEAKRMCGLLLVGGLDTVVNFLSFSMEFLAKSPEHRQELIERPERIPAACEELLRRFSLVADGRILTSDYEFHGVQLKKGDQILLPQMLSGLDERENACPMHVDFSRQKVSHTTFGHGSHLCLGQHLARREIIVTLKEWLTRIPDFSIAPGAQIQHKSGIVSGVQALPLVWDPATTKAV
Description: Inhibition of wild type cytochrome P450cam expressed in Escherichia coli.

Experiment [2] addresses T1, Camphor 5-monooxygenase. Description: Inhibition of wild type cytochrome P450cam expressed in Escherichia coli at 1 mM. In short, it runs like this:
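Camphor-depleted enzyme in 100 mM potassium phosphate, with inhibitor at 1 mM added in DMSO (≤3% of volume). Incubated 15 min at 20 °C, then quenched with CH2Cl2 containing 2 mM β-thujone internal standard. Turnover was taken from the GC product/starting-material ratio and expressed as percent inhibition.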

Experiment [3] addresses T2, Camphor 5-monooxygenase (Pseudomonas putida, UniProt P00183, L244A). Description: Inhibition of L244A mutant cytochrome P450cam expressed in Escherichia coli. The essentials: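 Camphor-depleted enzyme at 20 nM in 100 mM potassium phosphate, with inhibitor at varying amounts added in DMSO (≤3% of volume). Incubated 15 min at 20 °C, then quenched with CH2Cl2 containing 2 mM β-thujone internal standard. Product/starting-material ratio was measured by GC to give turnover, and IC50 was fitted with a Langmuir isotherm.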

The target in experiment [4] is T1, Camphor 5-monooxygenase. Description: Binding constant for wild type cytochrome P450cam expressed in Escherichia coli. The following applies: read-out: Ks. The essentials: (§1)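 Camphor stripped from the enzyme by two elutions with 100 mM sodium phosphate over a size-exclusion column, leaving low-spin water-bound heme. 0.5 μM protein in 100 mM potassium phosphate at 37 °C, measured by difference UV spectroscopy. The 416 nm trough to 424 nm peak absorbance difference was fitted by nonlinear regression to ΔA = ΔAmax[I]/(Ks+[I]).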

Experiment [5] has as its target T2, Camphor 5-monooxygenase. Description: Binding constant for L244A mutant cytochrome P450cam expressed in Escherichia coli. Particulars: read-out: Ks. The essentials:
as §1

Our source for the IC50, inhibition and Kd values is ChEMBL document CHEMBL1138831, “Computer-assisted design of selective imidazole inhibitors for cytochrome p450 enzymes” (J Med Chem, 2004).

pIC50, pKd: −log10 of the molar value.

By pIC50 is commonly meant the IC50 on a negative log10 scale, so that one unit is a factor of ten. As to `c1cn(CC2CC2)cn1`, the pIC50 against Camphor 5-monooxygenase [1] was 5.40.

The inhibition is how much of the control response was suppressed. Lower therefore signals little suppression. For the compound `CC(C)(C)Cc1cncn1C1CC1`, the inhibition at 1000 µM against Camphor 5-monooxygenase [2] was determined as 80%. For the same compound, the negative logarithm of the IC50 (pIC50) at Camphor 5-monooxygenase [3] was 3.89.

Compound `c1cn(CC2CCCCC2)cn1` gave a pIC50 at Camphor 5-monooxygenase [1] of 5.82.

The compound `CCCc1cncn1CC1CC1` had an inhibition at 1000 µM at Camphor 5-monooxygenase [2] of 60%. In addition, the pIC50 against Camphor 5-monooxygenase [3] is 4.44.

For the compound `CCCc1cncn1C1CCCC1`, 1000 µM produced 60% inhibition against Camphor 5-monooxygenase [2]. In addition, the pIC50 at Camphor 5-monooxygenase [3] was 5.19.

Regarding `CCC(CC)Cn1ccnc1`, on Camphor 5-monooxygenase [1], the pIC50 is 6.10.

At Camphor 5-monooxygenase [2], `CC(C)Cc1cncn1CC1CC1` displayed an inhibition at 1000 µM of 20%. At Camphor 5-monooxygenase [3], this compound had a pIC50 of 5.00.

For the compound `c1ccc(Cn2cncc2C2CC2)cc1`, at Camphor 5-monooxygenase [2], the inhibition at 1000 µM was 30%. The compound also gave a pIC50 on Camphor 5-monooxygenase [3] of 4.39.

For the compound `c1ccc(Cn2ccnc2)cc1` [BENZYLIMIDAZOLE], at Camphor 5-monooxygenase [1], the pIC50 was 4.80.

For the compound `CC(=O)N1CCN(c2ccc(OC[C@@H]3CO[C@@](Cn4ccnc4)(c4ccc(Cl)cc4Cl)O3)cc2)CC1` [KETOCONAZOLE], the pKd on Camphor 5-monooxygenase [4] was 6.30; on Camphor 5-monooxygenase [5], 6.22.
